Assay results reported in ChEMBL document CHEMBL2176927 (J Med Chem, 2012).
The source made the active and inactive calls. The calls are words filed in the database; no cut-off is given here.

How the values were obtained:
Mus musculus [1] = test: Inhibition of mTORC1 in human PC3 cells xenografted mouse assessed as reduction of phosphorylated p70S6K level at 10 mg/kg, po after 6 hrs; format: functional, organism-based; set-up: dose 10 mg/kg; conditions: PC-3
Mus musculus [2] = test: Inhibition of mTORC2 in human PC3 cells xenografted mouse assessed as reduction of phosphorylated Akt level at 10 mg/kg, po after 6 hrs; format: functional, organism-based; set-up: dose 10 mg/kg; conditions: PC-3
Summary of the method: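 NCI-PC3 s.c. xenografts in female NCR.nude mice grown to about 500 mm3, then randomized (n = 4). Oral suspension in 0.5% methylcellulose/0.2% Tween 80. Tumors were lysed, normalized by BCA assay, and loaded at 20 µg/well. pAkt Ser473 and total Akt were measured in duplex on Meso Scale electrochemiluminescence in duplicate per mouse, relative to time-matched vehicle mean.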

Mus musculus [3] = test: Inhibition of mTORC1 in human U87 cells xenografted mouse assessed as reduction of phosphorylated p70S6K level at 10 mg/kg, po after 24 hrs; format: functional, organism-based; set-up: dose 10 mg/kg; conditions: U-87MG ATCC
PC-3 [4] = test: Antitumor activity against human PC3 cells xenografted mouse assessed as tumor growth inhibition at 10 mg/kg, po qd for 14 days; format: functional, organism-based; set-up: dose 10 mg/kg
Summary of the method: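 Female NCR.nude mice implanted s.c. in right hind flank with NCI-PC3 cells (5 × 10^6 in Hank's balanced salt solution). Dosing started QD at average tumor volume 200 mm3, 5 mice per group. Body weight recorded twice weekly; 10% body weight loss was the limit for tolerated doses, and mice were euthanized at 20% loss or tumor volume 2000 mm3.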

Mus musculus [5] = test: Inhibition of mTORC2 in human U87 cells xenografted mouse assessed as reduction of phosphorylated Akt level at 10 mg/kg, po after 24 hrs; format: functional, organism-based; set-up: dose 10 mg/kg; conditions: U-87MG ATCC
Summary of the method: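 U87 glioma (PTEN-deficient) tumor-bearing mice, four per compound and time point. Tumor and blood were sampled over 24 h. Phospho-Akt was measured in duplicate samples per mouse and expressed relative to time-matched vehicle controls; mean ± one SD.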

[6] = Clearance in mouse liver microsomes; format: ADME, Microsome
Summary of the method: (§1)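 Hepatic clearance (Clhep) predicted from incubation with human, rat or mouse liver microsomes.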

[7] = Volume of distribution at steady state in mouse at 1 mg/kg, iv; format: ADME, organism-based; set-up: dose 1 mg/kg, route intravenous; conditions: in vivo, read-out: Vdss
[8] = Clearance in rat liver microsomes; format: ADME, Microsome; summary of the method: as §1
[9] = Clearance in human liver microsomes; format: ADME, Microsome; summary of the method: as §1
Cytochrome P450 2C19 = Cytochrome P450 2C19 (Homo sapiens, UniProt P33261); test: Inhibition of CYP2C19-mediated mephenytoin metabolism; format: ADME; conditions: recombinant enzyme
Chain of Cytochrome P450 2C19 (P33261 whole entry): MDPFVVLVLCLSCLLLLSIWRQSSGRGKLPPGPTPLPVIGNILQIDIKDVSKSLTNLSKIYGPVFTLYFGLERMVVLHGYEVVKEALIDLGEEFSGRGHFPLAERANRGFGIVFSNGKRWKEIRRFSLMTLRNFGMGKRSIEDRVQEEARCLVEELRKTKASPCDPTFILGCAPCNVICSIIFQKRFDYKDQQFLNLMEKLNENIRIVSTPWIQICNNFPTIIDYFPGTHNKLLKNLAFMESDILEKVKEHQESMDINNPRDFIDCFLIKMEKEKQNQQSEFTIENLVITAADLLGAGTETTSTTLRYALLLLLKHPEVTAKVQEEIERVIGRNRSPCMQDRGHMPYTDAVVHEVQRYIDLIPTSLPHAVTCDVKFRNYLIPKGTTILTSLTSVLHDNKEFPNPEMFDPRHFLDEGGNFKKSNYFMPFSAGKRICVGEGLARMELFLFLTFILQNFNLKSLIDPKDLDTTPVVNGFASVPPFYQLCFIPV

PC-3 [10] = test: Cytotoxicity against human pTEN deficient PC3 after 3 days; format: functional, cell-based; conditions: PC-3, 72 h
Cytochrome P450 3A4 = Cytochrome P450 3A4 (Homo sapiens, UniProt P08684); test: Inhibition of CYP3A4-mediated midazolam and testosterone metabolism; format: ADME; conditions: recombinant enzyme
Chain of Cytochrome P450 3A4 (P08684 whole entry): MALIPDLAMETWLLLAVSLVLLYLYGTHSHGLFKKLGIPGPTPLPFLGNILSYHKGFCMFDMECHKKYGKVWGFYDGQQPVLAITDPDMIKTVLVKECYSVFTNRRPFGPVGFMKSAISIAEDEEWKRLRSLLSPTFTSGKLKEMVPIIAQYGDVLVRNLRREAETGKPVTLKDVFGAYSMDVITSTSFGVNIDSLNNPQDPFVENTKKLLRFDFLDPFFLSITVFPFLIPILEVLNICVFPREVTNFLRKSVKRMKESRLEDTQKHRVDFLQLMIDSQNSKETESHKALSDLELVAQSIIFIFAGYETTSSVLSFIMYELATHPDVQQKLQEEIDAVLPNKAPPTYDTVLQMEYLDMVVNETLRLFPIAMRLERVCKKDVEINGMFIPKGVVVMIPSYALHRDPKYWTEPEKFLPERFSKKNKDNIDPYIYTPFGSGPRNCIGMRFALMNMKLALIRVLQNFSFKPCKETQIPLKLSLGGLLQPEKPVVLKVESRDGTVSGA

[11] = Plasma protein binding in rat; format: ADME, cell-free; conditions: read-out: PPB (converted)
[12] = Half life in mouse at 1 mg/kg, iv; format: ADME, organism-based; set-up: dose 1 mg/kg, route intravenous; conditions: in vivo
[13] = Oral bioavailability in mouse at 5 mg/kg; format: ADME, organism-based; conditions: in vivo
[14] = Cytotoxicity against human MCF7/neo expressing HER2 after 3 days; format: functional
Cytochrome P450 2D6 = Cytochrome P450 2D6 (Homo sapiens, UniProt P10635); test: Inhibition of CYP2D6-mediated dextromethorphan metabolism; format: ADME; conditions: recombinant enzyme
Chain of Cytochrome P450 2D6 (P10635 whole entry): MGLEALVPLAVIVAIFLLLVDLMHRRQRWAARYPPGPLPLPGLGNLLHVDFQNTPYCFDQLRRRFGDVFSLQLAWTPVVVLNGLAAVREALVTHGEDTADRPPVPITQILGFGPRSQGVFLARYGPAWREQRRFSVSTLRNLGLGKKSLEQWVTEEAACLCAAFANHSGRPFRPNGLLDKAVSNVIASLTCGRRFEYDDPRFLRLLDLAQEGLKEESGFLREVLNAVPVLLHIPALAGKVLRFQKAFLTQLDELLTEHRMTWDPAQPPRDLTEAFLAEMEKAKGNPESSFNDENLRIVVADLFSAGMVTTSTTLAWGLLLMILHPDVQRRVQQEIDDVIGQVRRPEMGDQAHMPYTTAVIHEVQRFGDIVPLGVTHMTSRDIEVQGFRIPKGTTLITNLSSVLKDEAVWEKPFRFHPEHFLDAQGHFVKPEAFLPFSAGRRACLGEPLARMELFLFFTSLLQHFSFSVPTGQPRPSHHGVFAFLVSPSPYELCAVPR

[15] = Clearance in mouse at 1 mg/kg, iv; format: ADME, organism-based; set-up: dose 1 mg/kg, route intravenous; conditions: in vivo
[16] = AUC in mouse at 5 mg/kg, po; format: ADME, organism-based; set-up: dose 5 mg/kg, route oral; conditions: plasma
[17] = Plasma protein binding in mouse; format: ADME, cell-free; conditions: read-out: PPB (converted)
[18] = Inhibition of mTORC2 in human pTEN deficient NCI-PC3 cells assessed as reduction of Akt phosphorylation at Ser473; format: cell-based
Cytochrome P450 2C9 = Cytochrome P450 2C9 (Homo sapiens, UniProt P11712); test: Inhibition of CYP2C9-mediated warfarin metabolism; format: ADME; conditions: recombinant enzyme
Chain of Cytochrome P450 2C9 (P11712 whole entry): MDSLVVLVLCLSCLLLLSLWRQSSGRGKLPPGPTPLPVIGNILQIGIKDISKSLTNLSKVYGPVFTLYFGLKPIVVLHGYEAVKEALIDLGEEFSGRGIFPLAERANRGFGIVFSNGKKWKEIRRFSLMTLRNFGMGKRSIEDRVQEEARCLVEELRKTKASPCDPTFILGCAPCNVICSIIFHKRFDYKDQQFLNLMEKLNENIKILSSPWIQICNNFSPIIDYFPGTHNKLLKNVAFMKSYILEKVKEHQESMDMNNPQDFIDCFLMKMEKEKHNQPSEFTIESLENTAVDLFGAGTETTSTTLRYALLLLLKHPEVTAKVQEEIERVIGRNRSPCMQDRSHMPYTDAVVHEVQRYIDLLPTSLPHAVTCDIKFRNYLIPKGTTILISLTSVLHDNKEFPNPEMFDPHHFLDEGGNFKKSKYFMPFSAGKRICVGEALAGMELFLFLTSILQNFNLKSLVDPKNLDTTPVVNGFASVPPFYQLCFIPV

[19] = Plasma protein binding in human; format: ADME, cell-free; conditions: read-out: PPB (converted)
Cytochrome P450 1A2 = target: T1, Cytochrome P450 1A2 (Homo sapiens, UniProt P05177); test: Inhibition of CYP1A2-mediated phenacetin metabolism; format: ADME; conditions: recombinant enzyme
T1 sequence (P05177 whole entry): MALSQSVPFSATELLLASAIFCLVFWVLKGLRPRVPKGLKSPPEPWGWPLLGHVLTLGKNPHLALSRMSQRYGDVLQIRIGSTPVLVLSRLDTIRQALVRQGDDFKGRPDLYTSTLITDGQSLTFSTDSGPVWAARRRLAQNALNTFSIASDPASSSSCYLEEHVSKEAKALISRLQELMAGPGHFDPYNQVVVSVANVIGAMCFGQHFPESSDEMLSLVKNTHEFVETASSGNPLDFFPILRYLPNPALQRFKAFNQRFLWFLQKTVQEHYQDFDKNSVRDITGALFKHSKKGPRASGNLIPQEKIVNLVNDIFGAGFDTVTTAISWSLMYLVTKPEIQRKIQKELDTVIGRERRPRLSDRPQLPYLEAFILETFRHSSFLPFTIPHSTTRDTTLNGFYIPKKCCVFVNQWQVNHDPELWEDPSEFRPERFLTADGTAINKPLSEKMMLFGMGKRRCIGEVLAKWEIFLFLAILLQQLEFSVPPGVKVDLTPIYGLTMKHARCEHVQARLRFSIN

Mus musculus [20] = species on record: Mus musculus; conditions: U-87MG ATCC, 100 mg/kg
Mus musculus [21] = species on record: Mus musculus; conditions: PC-3, 25 to 100 mg/kg
PC-3 [22] = test: Antitumor activity against human PC3 cells xenografted mouse assessed as tumor growth inhibition at 50 mg/kg, po qd for 14 days; format: functional, organism-based; set-up: dose 50 mg/kg
Summary of the method: (§2)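 Female NCR.nude mice with subcutaneous NCI-PC3 flank tumours, dosed orally once daily (or twice daily at the same daily total) for 14 days from a mean tumour volume of 200 mm3; 5 mice/group. Caliper volume is (L x W x W)/2, measured twice weekly.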

Mus musculus [23] = species on record: Mus musculus; conditions: PC-3, 25 to 100 mg/kg; remark: listed apart in the source
PC-3 [24] = test: Antitumor activity against human PC3 cells xenografted mouse assessed as tumor growth inhibition at 6.25 to 100 mg/kg, po qd for 14 days; format: functional, organism-based; summary of the method: as §2
PC-3 [25] = test: Antitumor activity against human PC3 cells xenografted mouse assessed as tumor growth inhibition at […] to 100 mg/kg, po bid for 14 days; format: functional, organism-based; summary of the method: as §2
Mus musculus [26] = test: Toxicity in human PC3 cells xenografted mouse assessed as reduction of body weight at 200 mg/kg, po qd for 14 days; format: organism-based, PC-3; set-up: dose 200 mg/kg, route oral; scale not given: the % may be the effect or the level left; conditions: in vivo, 336 h
Summary of the method: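 Same PC3 s.c. xenograft in nude mice with QD oral dosing, 5 animals per group. Body weight was measured twice weekly; loss above 10% is the protocol limit for tolerated doses and triggers a dosing holiday.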

Mus musculus [27] = species on record: Mus musculus; conditions: U-87MG ATCC, 100 mg/kg; remark: listed apart in the source
[28] = Selectivity ratio of Ki for PI3Kalpha to Ki for mTOR

Row | SMILES | CLhep predicted [6] [mL/min/kg] | Vd [7] [L/kg] | CLhep predicted [8] [mL/min/kg] | CLhep predicted [9] [mL/min/kg] | inhibition (INH) (Cytochrome P450 2C19) | IC50 (PC-3 [10]) [nM] | inhibition (INH) (Cytochrome P450 3A4) | half-life [12] [min] | bioavailability [13] [%] | IC50 [14] [nM] | inhibition (INH) (Cytochrome P450 2D6) | clearance [15] [mL/min/kg] | AUC [16] [µM·h] | IC50 [18] [nM] | inhibition (INH) (Cytochrome P450 2C9) | inhibition (INH) (Cytochrome P450 1A2) | also measured
1 | Cc1c(CN2CCN(C(=O)[C@H](C)O)CC2)sc2c(N3CCOCC3)nc(-c3cnc(N)nc3)nc12 |  |  |  |  |  |  |  |  |  |  |  |  |  |  |  |  | inhibition (Mus musculus [1]): Active; inhibition (Mus musculus [2]): Active
2 | CO[C@H]1C[C@@H]2CC[C@@H](C)[C@@](O)(O2)C(=O)C(=O)N2CCCC[C@H]2C(=O)O[C@H]([C@H](C)C[C@@H]2CC[C@@H](O)[C@H](OC)C2)CC(=O)[C@H](C)/C=C(\C)[C@@H](O)[C@@H](OC)C(=O)[C@H](C)C[C@H](C)/C=C/C=C/C=C/1C |  |  |  |  |  |  |  |  |  |  |  |  |  |  |  |  | inhibition (Mus musculus [3]): Active; TGI (PC-3 [4]): Active; inhibition (Mus musculus [5]): inactive
3 | CCNC(=O)Nc1ccc(-c2nc3c(c(N4CCOC[C@@H]4C)n2)CCN(c2nc(C)ns2)C3)cc1 | 58 | 0.72 | 29 | 19 | Not Active | 230 | Not Active | 31.8 | 32 | 69 | Not Active | 22 | 2.5 | 8.7 | Not Active | Not Active | fraction unbound [11]: 0.04; fraction unbound [17]: 0.02; fraction unbound [19]: 0.03
4 | CCNC(=O)Nc1ccc(-c2nc3c(c(N4CCOC[C@@H]4CC)n2)CCN(c2ncccn2)C3)cc1 |  |  |  |  | Not Active | 40 | Not Active |  |  | 38 | Not Active |  |  | 1.5 | Not Active | Not Active | 
5 | CCOC(=O)Nc1ccc(-c2nc3c(c(N4CCOCC4)n2)CCN(C(=O)c2ccccc2)C3)cc1 |  |  |  |  |  | 4800 |  |  |  |  |  |  |  | 115 |  |  | 
6 | CCNC(=O)Nc1ccc(-c2nc3c(c(N4CCOC[C@@H]4C)n2)CCN(c2cnccn2)C3)cc1 |  |  |  |  | Not Active | 55 | Not Active |  |  | 110 | Not Active |  |  | 4.3 | Not Active | Not Active | 
7 | CCNC(=O)Nc1ccc(-c2nc3c(c(N4CCOC[C@@H]4C)n2)CCN(c2ncccn2)C3)cc1 | 61 | 1.2 | 33 | 15 | Not Active | 150 | Not Active | 102 | 42 | 57 | Not Active | 36 | 2 | 3.3 | Not Active | Not Active | inhibition (Mus musculus [20]): inactive; inhibition (Mus musculus [21]): Active; TGI (PC-3 [22]): Active; inhibition (Mus musculus [23]): Active; fraction unbound [11]: 0.03; TGI (PC-3 [24]): Active; TGI (PC-3 [25]): Active; Activity (Mus musculus [26]): 10%; fraction unbound [17]: 0.01; fraction unbound [19]: 0.02; inhibition (Mus musculus [27]): inactive
8 | CCNC(=O)Nc1ccc(-c2nc3c(c(N4CCOC[C@@H]4C)n2)CN(c2cnccn2)CC3)cc1 | 80 | 1.4 | 44 | 15 |  |  |  | 10.8 | 29 |  |  | 120 | 0.41 |  |  |  | fraction unbound [11]: 0.04; fraction unbound [17]: 0.03; fraction unbound [19]: 0.03
9 | CCNC(=O)Nc1ccc(-c2nc3c(c(N4CCOC[C@@H]4C)n2)CCN(c2cccnn2)C3)cc1 | 34 | 1.7 | 19 | 7.3 | Not Active | 140 | Not Active | 45 | 21.8 | 290 | Not Active | 44 | 0.87 | 13 | Not Active | Not Active | 
10 | CCNC(=O)Nc1ccc(-c2nc3c(c(N4CCOC[C@@H]4C)n2)CN(c2ncccn2)CC3)cc1 | 71 | 2.4 | 44 | 16 |  |  |  | 102 | 62 |  |  | 38 | 2.9 |  |  |  | fraction unbound [11]: 0.03; fraction unbound [17]: 0.03; fraction unbound [19]: 0.02
11 | CCNC(=O)Nc1ccc(-c2nc3c(c(N4CCOCC4)n2)CCN(C(=O)OC)C3)cc1 |  |  |  |  |  | 220 |  |  |  |  |  |  |  | 37 |  |  | 
12 | CCNC(=O)Nc1ccc(-c2nc(N3CCOCC3)c3sc(C(C)(C)O)cc3n2)cc1 |  |  |  |  |  |  |  |  |  |  |  |  |  |  |  |  | Ratio Ki [28]: 20
13 | CCNC(=O)Nc1ccc(-c2nc3c(c(N4CCOCC4)n2)CCN(C(=O)OC(C)(C)C)C3)cc1 |  |  |  |  |  |  |  |  |  |  |  |  |  | 22 |  |  | 
14 | CCNC(=O)Nc1ccc(-c2nc3c(c(N4CCOC[C@@H]4C)n2)CCN(c2nnc(C)o2)C3)cc1 |  |  |  |  | Not Active | 310 | Not Active |  |  | 130 | Not Active |  |  | 22 | Not Active | Not Active | 
15 | CCNC(=O)Nc1ccc(-c2nc3c(c(N4CCOCC4)n2)CCN(C(=O)c2ccccc2)C3)cc1 |  |  |  |  |  | 340 |  |  |  |  |  |  |  | 22 |  |  | 
16 | CCNC(=O)Nc1ccc(-c2nc3c(c(N4CCOCC4)n2)CCN(S(C)(=O)=O)C3)cc1 |  |  |  |  |  | 430 |  |  |  |  |  |  |  | 43 |  |  | 
